Experimental data from ChEMBL document CHEMBL4715813, “Allicin-inspired pyridyl disulfides as antimicrobial agents for multidrug-resistant Staphylococcus aureus” (Eur J Med Chem, 2018).
≈ marks a conversion by molar mass, not a printed value.

Columns and labels:
Assay type in all cases: functional
Staphylococcus aureus [1] = assay: Antibacterial activity against linezolid-resistant Staphylococcus aureus assessed as bacterial growth inhibition incubated for 20 hrs by broth dilution method
Method in brief: (§1)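 Broth microdilution: 0.5 McFarland suspension from an overnight culture, diluted 1:100 in cation-adjusted Mueller Hinton broth (CAMHB), given serial dilutions of test agent for 20 h at 37 °C. MIC is the lowest concentration with no visible growth.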

Escherichia coli = assay: Antibacterial activity against beta-lactam resistant Escherichia coli BAA 2326 assessed as zone of inhibition by disc diffusion method
Staphylococcus aureus [2] = assay: Antibacterial activity against hospital acquired methicillin-resistant Staphylococcus aureus ATCC 43300 assessed as zone of inhibition by disc diffusion method
Enterococcus faecalis = assay: Antibacterial activity against vancomycin-susceptible Enterococcus faecalis ATCC 29212 assessed as zone of inhibition by disc diffusion method
Staphylococcus aureus [3] = assay: Antibacterial activity against vancomycin-resistant Staphylococcus aureus HIP11714 assessed as zone of inhibition by disc diffusion method
Staphylococcus aureus [4] = assay: Antibacterial activity against methicillin-susceptible Staphylococcus aureus ATCC 25923 assessed as bacterial growth inhibition incubated for 20 hrs by broth dilution method; method in brief: as §1
Acinetobacter baumannii [5] = assay: Antibacterial activity against Acinetobacter baumannii ATCC 19606 assessed as zone of inhibition by disc diffusion method
Acinetobacter baumannii [6] = assay: Antibacterial activity against multidrug-resistant Acinetobacter baumannii BAA 1605 assessed as zone of inhibition by disc diffusion method
Enterobacter cloacae = assay: Antibacterial activity against Enterobacter cloacae ATCC 23355 assessed as zone of inhibition by disc diffusion method
Staphylococcus aureus [7] = assay: Antibacterial activity against vancomycin-intermediate Staphylococcus aureus clinical isolate 12 assessed as bacterial growth inhibition after 20 hrs by broth microdilution assay; method in brief: as §1
Staphylococcus aureus [8] = assay: Antibacterial activity against heterogeneous vancomycin-intermediate resistant Staphylococcus aureus Mu3 ATCC 700698 assessed as zone of inhibition by disc diffusion method
Staphylococcus aureus [9] = assay: Antibacterial activity against heterogeneous vancomycin-intermediate Staphylococcus aureus Mu3 ATCC 700698 assessed as bacterial growth inhibition incubated for 20 hrs by broth dilution method; method in brief: as §1
Enterococcus faecium = assay: Antibacterial activity against vancomycin-resistant Enterococcus faecium ATCC 700221 assessed as zone of inhibition by disc diffusion method
Staphylococcus aureus [10] = assay: Antibacterial activity against methicillin-susceptible Staphylococcus aureus ATCC 25923 assessed as zone of inhibition by disc diffusion method
Staphylococcus aureus [11] = assay: Antibacterial activity against vancomycin-intermediate resistant Staphylococcus aureus Mu50 ATCC 700699 assessed as bacterial growth inhibition incubated for 20 hrs by broth dilution method; method in brief: as §1
Staphylococcus aureus [12] = assay: Antibacterial activity against vancomycin-resistant Staphylococcus aureus HIP11714 assessed as inhibition of bacterial growth incubated for 20 hrs by broth microdilution method; settings: HIP11714, 20 h; method in brief: as §1
[13] = system: Staphylococcus epidermidis; assay: Antibacterial activity against Staphylococcus epidermidis ATCC 14990 assessed as zone of inhibition by disc diffusion method
Staphylococcus aureus [14] = assay: Antibacterial activity against vancomycin-intermediate resistant Staphylococcus aureus Mu50 ATCC 700699 assessed as zone of inhibition by disc diffusion method
Staphylococcus aureus [15] = assay: Antibacterial activity against community acquired methicillin-resistant Staphylococcus aureus BAA 1747 assessed as zone of inhibition by disc diffusion method
Bacillus anthracis = assay: Antibacterial activity against Bacillus anthracis Sterne 34F2 assessed as zone of inhibition by disc diffusion method
Staphylococcus aureus [16] = assay: Antibacterial activity against vancomycin-resistant Staphylococcus aureus clinical isolate 10 assessed as bacterial growth inhibition after 20 hrs by broth microdilution assay; method in brief: as §1
Klebsiella pneumoniae = assay: Antibacterial activity against multidrug-resistant Klebsiella pneumoniae ATCC 700603 assessed as zone of inhibition by disc diffusion method
Pseudomonas aeruginosa = assay: Antibacterial activity against Pseudomonas aeruginosa ATCC 15422 assessed as zone of inhibition by disc diffusion method
Staphylococcus aureus [17] = assay: Antibacterial activity against methicillin-resistant Staphylococcus aureus ATCC 43300 assessed as bacterial growth inhibition incubated for 20 hrs by broth dilution method; method in brief: as §1

Structure (SMILES)	MIC (Staphylococcus aureus [1]) [µM]	diameter of the inhibition zone (DIZ) (Escherichia coli) [mm]	diameter of the inhibition zone (DIZ) (Staphylococcus aureus [2]) [mm]	diameter of the inhibition zone (DIZ) (Enterococcus faecalis) [mm]	diameter of the inhibition zone (DIZ) (Staphylococcus aureus [3]) [mm]	MIC (Staphylococcus aureus [4]) [µM]	diameter of the inhibition zone (DIZ) (Acinetobacter baumannii [5]) [mm]	diameter of the inhibition zone (DIZ) (Acinetobacter baumannii [6]) [mm]	diameter of the inhibition zone (DIZ) (Enterobacter cloacae) [mm]	MIC50 (Staphylococcus aureus [7]) [µM]	MIC90 (Staphylococcus aureus [7]) [µM]	diameter of the inhibition zone (DIZ) (Staphylococcus aureus [8]) [mm]	diameter of the inhibition zone (DIZ) (Enterococcus faecium) [mm]	diameter of the inhibition zone (DIZ) (Staphylococcus aureus [10]) [mm]	diameter of the inhibition zone (DIZ) [13] [mm]	diameter of the inhibition zone (DIZ) (Staphylococcus aureus [14]) [mm]	diameter of the inhibition zone (DIZ) (Staphylococcus aureus [15]) [mm]	diameter of the inhibition zone (DIZ) (Bacillus anthracis) [mm]	diameter of the inhibition zone (DIZ) (Klebsiella pneumoniae) [mm]	diameter of the inhibition zone (DIZ) (Pseudomonas aeruginosa) [mm]	other results
CCCCCCSSc1ccccn1	50 (≈ 11.4 µg/mL)	0	49	20	46	25 (≈ 5.68 µg/mL)	0	0	8	50 (≈ 11.4 µg/mL)	50 (≈ 11.4 µg/mL)	45	13	47	>50	>50	40	>50	0	0	MIC (Staphylococcus aureus [9]): 50 µM (≈ 11.4 µg/mL); MIC (Staphylococcus aureus [11]): 25 µM (≈ 5.68 µg/mL); MIC (Staphylococcus aureus [12]): 50 µM (≈ 11.4 µg/mL); MIC50 (Staphylococcus aureus [16]): 50 µM (≈ 11.4 µg/mL); MIC90 (Staphylococcus aureus [16]): 50 µM (≈ 11.4 µg/mL); MIC (Staphylococcus aureus [17]): 50 µM (≈ 11.4 µg/mL)
CCCCCSSc1ccccn1	> 50	0	21	23	22	50 (≈ 10.7 µg/mL)	0	0	8	50 (≈ 10.7 µg/mL)	50 (≈ 10.7 µg/mL)	27	24	32	>50	24	22	>50	0	0	MIC (Staphylococcus aureus [9]): 50 µM (≈ 10.7 µg/mL); MIC (Staphylococcus aureus [11]): 50 µM (≈ 10.7 µg/mL); MIC (Staphylococcus aureus [12]): > 50 µM; MIC50 (Staphylococcus aureus [16]): 50 µM (≈ 10.7 µg/mL); MIC90 (Staphylococcus aureus [16]): 50 µM (≈ 10.7 µg/mL); MIC (Staphylococcus aureus [17]): 50 µM (≈ 10.7 µg/mL)
O=C(O)CCSSc1ccccn1	–	0	14	0	21	–	0	0	0	–	–	15	0	16	10	15	14	24	0	0	–
